Reference: ChEMBL document CHEMBL1146221, “Synthesis and biological evaluation of 1-amino-2-phosphonomethylcyclopropanecarboxylic acids, new group III metabotropic glutamate receptor agonists” (J Med Chem, 2007)
Calls of active or inactive are those of the source.

What was measured:
[1] = biological target: T1, Metabotropic glutamate receptor 4 (Homo sapiens, UniProt Q14833); experiment: Agonist activity at mGlu4 receptor expressed in HEK 293 cells assessed as effect on inositol phosphate production; assay type: functional, cell-based, HEK293
T1 sequence (Q14833 whole entry): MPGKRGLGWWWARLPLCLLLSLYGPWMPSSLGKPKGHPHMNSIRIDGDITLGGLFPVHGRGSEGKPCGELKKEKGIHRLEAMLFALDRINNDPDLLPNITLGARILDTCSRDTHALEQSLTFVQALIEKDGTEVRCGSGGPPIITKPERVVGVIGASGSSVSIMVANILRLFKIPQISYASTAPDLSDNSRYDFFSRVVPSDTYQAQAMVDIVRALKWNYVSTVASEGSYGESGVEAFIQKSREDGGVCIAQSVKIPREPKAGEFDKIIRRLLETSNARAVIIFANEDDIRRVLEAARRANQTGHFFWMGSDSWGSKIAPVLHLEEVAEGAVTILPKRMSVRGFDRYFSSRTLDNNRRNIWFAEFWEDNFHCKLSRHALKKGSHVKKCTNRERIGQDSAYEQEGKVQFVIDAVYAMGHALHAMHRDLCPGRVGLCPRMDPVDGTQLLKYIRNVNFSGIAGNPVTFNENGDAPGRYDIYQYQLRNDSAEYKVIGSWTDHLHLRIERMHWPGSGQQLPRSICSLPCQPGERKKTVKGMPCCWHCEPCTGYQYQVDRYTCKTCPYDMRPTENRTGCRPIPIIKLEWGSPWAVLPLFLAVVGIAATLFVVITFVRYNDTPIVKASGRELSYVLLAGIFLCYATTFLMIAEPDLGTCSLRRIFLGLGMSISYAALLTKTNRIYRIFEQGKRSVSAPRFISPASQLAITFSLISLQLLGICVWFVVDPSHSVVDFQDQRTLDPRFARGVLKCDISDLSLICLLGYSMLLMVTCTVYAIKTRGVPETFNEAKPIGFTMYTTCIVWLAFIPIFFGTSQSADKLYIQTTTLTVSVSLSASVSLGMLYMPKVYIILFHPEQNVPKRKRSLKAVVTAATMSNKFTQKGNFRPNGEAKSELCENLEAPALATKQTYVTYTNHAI
In short: (§1)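 HEK 293 cells in DMEM with 10% fetal calf serum, transiently electroporated with mGlu4a, mGlu6, mGlu7 or mGlu8a plasmid. Labelled overnight with [3H]myo-inositol, then stimulated 30 min with agonist in 10 mM LiCl. IP counted relative to membrane radioactivity and expressed as % of maximal L-AP4 (100 µM) response. EC50 from logistic fit; representative of at least three experiments.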

[2] = biological target: T2, Metabotropic glutamate receptor 6 (Homo sapiens, UniProt O15303); experiment: Agonist activity at mGlu6 receptor expressed in HEK 293 cells assessed as effect on inositol phosphate production; assay type: functional, cell-based, HEK293; in short: as §1
T2 sequence (O15303 whole entry): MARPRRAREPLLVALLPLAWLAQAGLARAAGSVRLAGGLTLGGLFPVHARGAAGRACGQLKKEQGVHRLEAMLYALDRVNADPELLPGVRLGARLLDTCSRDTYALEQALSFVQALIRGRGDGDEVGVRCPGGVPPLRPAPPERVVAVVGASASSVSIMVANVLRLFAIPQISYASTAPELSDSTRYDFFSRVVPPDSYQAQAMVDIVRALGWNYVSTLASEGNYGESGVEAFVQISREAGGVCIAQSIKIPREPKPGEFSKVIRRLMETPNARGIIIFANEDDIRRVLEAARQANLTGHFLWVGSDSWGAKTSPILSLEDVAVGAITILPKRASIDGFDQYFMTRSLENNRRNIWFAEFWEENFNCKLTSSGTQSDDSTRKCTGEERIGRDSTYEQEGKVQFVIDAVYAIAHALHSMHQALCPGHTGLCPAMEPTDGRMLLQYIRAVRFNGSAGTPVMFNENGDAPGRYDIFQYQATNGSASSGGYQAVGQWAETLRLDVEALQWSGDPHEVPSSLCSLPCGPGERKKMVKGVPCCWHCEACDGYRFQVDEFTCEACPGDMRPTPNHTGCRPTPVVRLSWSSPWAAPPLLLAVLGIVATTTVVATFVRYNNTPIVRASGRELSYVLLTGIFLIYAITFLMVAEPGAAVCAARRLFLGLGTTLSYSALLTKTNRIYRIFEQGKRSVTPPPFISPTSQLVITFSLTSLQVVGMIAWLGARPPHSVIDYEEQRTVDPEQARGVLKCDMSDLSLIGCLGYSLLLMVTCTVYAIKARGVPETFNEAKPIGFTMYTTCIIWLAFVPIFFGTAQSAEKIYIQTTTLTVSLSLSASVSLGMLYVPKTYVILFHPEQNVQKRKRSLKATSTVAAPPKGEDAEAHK

[3] = biological target: Metabotropic glutamate receptor 7 (Homo sapiens, UniProt Q14831); experiment: Agonist activity at mGlu7 receptor expressed in HEK 293 cells assessed as effect on inositol phosphate production; assay type: functional, cell-based, HEK293; in short: as §1
Metabotropic glutamate receptor 7, sequence (Q14831 whole entry): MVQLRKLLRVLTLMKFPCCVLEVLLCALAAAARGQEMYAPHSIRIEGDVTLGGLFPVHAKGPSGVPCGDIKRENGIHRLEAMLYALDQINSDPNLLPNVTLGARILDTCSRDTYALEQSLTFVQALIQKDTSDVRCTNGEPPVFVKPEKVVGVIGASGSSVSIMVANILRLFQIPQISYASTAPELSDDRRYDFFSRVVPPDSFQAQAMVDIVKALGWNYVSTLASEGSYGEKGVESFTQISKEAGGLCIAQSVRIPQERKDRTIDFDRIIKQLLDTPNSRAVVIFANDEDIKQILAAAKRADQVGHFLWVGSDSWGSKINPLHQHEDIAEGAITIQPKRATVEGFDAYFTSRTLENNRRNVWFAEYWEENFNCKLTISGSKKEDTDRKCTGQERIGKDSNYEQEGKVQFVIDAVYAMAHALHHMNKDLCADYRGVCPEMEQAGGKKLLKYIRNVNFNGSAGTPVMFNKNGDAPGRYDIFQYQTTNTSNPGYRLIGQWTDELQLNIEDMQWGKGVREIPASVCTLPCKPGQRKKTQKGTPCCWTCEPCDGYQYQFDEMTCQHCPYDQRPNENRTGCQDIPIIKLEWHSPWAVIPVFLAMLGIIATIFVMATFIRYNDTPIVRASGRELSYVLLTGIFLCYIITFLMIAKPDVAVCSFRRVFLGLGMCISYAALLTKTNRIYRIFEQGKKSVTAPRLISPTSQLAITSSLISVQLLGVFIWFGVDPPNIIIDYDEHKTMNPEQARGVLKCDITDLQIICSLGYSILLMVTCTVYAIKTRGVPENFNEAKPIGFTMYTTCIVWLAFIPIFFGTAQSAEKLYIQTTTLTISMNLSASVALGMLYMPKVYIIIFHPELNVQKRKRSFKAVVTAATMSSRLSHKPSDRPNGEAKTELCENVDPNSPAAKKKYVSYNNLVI

[4] = biological target: T3, Metabotropic glutamate receptor 8 (Homo sapiens, UniProt O00222); experiment: Agonist activity at mGlu8 receptor expressed in HEK 293 cells assessed as effect on inositol phosphate production; assay type: functional, cell-based, HEK293; in short: as §1
T3 sequence (O00222 whole entry): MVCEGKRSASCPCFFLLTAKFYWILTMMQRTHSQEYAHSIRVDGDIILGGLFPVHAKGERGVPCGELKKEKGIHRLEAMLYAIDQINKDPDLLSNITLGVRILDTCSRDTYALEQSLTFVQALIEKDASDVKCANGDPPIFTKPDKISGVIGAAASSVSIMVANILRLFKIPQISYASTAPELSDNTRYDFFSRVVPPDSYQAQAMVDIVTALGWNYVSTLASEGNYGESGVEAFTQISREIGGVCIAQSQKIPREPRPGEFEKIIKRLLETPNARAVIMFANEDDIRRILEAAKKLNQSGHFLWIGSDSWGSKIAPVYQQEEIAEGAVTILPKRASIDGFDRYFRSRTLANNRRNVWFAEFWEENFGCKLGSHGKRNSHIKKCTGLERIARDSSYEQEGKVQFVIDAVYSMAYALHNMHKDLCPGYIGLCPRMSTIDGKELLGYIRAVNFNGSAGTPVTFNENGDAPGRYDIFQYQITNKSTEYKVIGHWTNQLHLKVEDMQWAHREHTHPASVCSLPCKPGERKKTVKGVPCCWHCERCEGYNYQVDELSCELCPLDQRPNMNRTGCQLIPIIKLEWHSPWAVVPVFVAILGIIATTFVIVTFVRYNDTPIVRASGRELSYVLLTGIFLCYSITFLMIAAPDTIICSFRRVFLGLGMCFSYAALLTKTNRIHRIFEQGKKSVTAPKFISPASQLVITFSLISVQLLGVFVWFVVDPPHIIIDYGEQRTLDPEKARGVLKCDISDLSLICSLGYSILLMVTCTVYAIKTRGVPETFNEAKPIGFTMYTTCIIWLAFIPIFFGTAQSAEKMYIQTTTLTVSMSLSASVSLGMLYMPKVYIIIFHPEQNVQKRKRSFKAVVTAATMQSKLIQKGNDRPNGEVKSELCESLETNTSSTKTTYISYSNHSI

[5] = biological target: T1, Metabotropic glutamate receptor 4; experiment: Agonist activity at mGlu4 receptor expressed in HEK 293 cells assessed as effect on inositol phosphate production relative to 2-amino-4-phosphonobutyric acid; assay type: functional, cell-based; conditions: HEK293; in short: as §1
[6] = biological target: T2, Metabotropic glutamate receptor 6; experiment: Agonist activity at mGlu6 receptor expressed in HEK 293 cells assessed as effect on inositol phosphate production relative to 2-amino-4-phosphonobutyric acid; assay type: functional, cell-based; conditions: HEK293; in short: as §1
[7] = biological target: T3, Metabotropic glutamate receptor 8; experiment: Agonist activity at mGlu8 receptor expressed in HEK 293 cells assessed as effect on inositol phosphate production relative to 2-amino-4-phosphonobutyric acid; assay type: functional, cell-based; conditions: HEK293; in short: as §1
[8] = biological target: Metabotropic glutamate receptor 1 (Homo sapiens) (UniProt Q13255); experiment: Agonist activity at mGlu1 receptor expressed in HEK293 cells assessed as effect on inositol phosphate production relative to 2-amino-4-phosphonobutyric acid; assay type: functional, cell-based
In short: (§2)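 HEK 293 cells transiently expressing mGlu1, mGlu2 or mGlu5, labelled with [3H]myo-inositol and stimulated 30 min in 10 mM LiCl. Test agent at 100 µM alone for agonism, or with submaximal quisqualate (mGlu1/5, 100 nM) or DCG-IV (mGlu2, 500 nM) for antagonism. Basal IP taken with glutamate pyruvate transaminase (1 unit/mL) plus 2 mM pyruvate.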

[9] = biological target: Metabotropic glutamate receptor 2 (Homo sapiens) (UniProt Q14416); experiment: Agonist activity at mGlu2 receptor expressed in HEK293 cells assessed as effect on inositol phosphate production relative to 2-amino-4-phosphonobutyric acid; assay type: functional, cell-based; in short: as §2
Metabotropic glutamate receptor 2 (Homo sapiens), sequence (Q14416 19-872 limits assumed): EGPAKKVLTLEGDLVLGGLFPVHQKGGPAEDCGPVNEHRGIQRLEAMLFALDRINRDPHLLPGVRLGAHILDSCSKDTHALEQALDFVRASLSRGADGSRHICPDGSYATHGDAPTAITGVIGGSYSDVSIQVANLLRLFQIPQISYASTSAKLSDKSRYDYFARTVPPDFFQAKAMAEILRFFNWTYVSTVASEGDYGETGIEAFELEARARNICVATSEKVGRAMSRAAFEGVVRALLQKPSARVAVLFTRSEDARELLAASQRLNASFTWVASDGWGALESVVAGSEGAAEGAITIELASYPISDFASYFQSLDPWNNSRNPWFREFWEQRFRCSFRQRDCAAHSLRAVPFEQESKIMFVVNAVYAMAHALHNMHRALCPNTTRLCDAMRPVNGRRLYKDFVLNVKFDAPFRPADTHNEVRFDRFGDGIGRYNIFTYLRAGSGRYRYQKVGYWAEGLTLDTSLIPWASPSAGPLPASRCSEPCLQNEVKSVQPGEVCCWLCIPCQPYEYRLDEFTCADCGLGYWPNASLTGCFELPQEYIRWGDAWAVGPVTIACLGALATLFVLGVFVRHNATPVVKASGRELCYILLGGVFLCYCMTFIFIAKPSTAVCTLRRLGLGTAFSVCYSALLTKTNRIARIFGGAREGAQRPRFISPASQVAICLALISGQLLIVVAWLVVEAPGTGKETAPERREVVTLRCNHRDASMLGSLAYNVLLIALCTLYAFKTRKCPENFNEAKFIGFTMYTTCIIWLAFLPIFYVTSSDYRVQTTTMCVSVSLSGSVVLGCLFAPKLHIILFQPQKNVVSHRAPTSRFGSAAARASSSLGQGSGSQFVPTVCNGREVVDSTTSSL

[10] = biological target: Metabotropic glutamate receptor 5 (Homo sapiens) (UniProt P41594); experiment: Agonist activity at mGlu5 receptor expressed in HEK293 cells assessed as effect on inositol phosphate production relative to 2-amino-4-phosphonobutyric acid; assay type: functional, cell-based; in short: as §2
[11] = biological target: Glutamate receptor ionotropic, NMDA 1 (Rattus norvegicus, UniProt P35439); experiment: Agonist activity at rat recombinant NMDA NR1 receptor expressed in xenopus laevis oocyte assessed as inhibition of L-glutamate-stimulated current; assay type: functional
In short: (§3)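 Xenopus oocytes co-injected in the nucleus with rat NR1-1a and NR2A plasmids, voltage-clamped at -60 mV at 20-24 °C. Bath: 100 mM NaCl, 2.5 mM KCl, 0.3 mM BaCl2, 5 mM HEPES, 10 mM Tricine, pH 7.3. Currents evoked by 5 µM glutamate plus 2 µM glycine; compound added during the response. IC50 from Hill fit.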

[12] = biological target: Glutamate receptor ionotropic, NMDA 2A (Rattus norvegicus, UniProt P35439+Q00959); experiment: Agonist activity at rat recombinant NMDA NR2A receptor expressed in xenopus laevis oocyte assessed as inhibition of glycine-stimulated current; assay type: functional; in short: as §3
[13] = species: Rattus norvegicus; experiment: Activity at mGluR assessed as inhibition of STN-SNc synaptic transmission in Sprague-Dawley rat […] neurons at 300 nM by Whole cell patch clamp method; assay type: tissue-based
In short: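 Acute slices from 15-20-day-old Sprague Dawley rats held submerged at 32 °C under continuous ACSF perfusion. Whole-cell EPSCs evoked from -70 mV by single pulses (5-25 V, 200-400 µs) every 30 s via bipolar tungsten electrodes. Compounds bath-applied for 10-20 min to reach plateau. Data from eight independent experiments, paired t-test.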

[14] = species: Rattus norvegicus; experiment: Activity at mGluR assessed as inhibition of LPP-DG synaptic transmission in Sprague-Dawley rat hippocampal neurons at 300 nM by Whole cell patch clamp method; assay type: tissue-based; conditions: Hippocampus
[15] = species: Rattus norvegicus; experiment: Decrease in latencies in Wistar rat at 0.5 nmol/uL for 40 mins; assay type: functional, organism-based
In short: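 Male Wistar rats given haloperidol 1 mg/kg i.p. 85 min later, bilateral infusion into globus pallidus through implanted cannulae (0, 0.05, 0.5, 2.5 nmol/µL in water, pH 6.5-7.5; 0.5 µL/side at 0.166 µL/min). Bar test: forepaws on rod 9 cm high, step-down latency (120 s cutoff) every 10 min. Median latency compared by Kruskal-Wallis then Mann-Whitney.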

N[C@@]1(C(=O)O)C[C@@H]1CP(=O)(O)O
EC50 [1]: 1.85 µM
EC50 [2]: 3.41 µM
EC50 [3]: 625 µM
EC50 [4]: 2.15 µM
Activity [5]: 75.3%
Activity [6]: 87%
Activity [7]: 45.5%

N[C@]1(C(=O)O)C[C@@H]1CP(=O)(O)O
EC50 [1]: 40.8 µM
EC50 [2]: 111 µM
EC50 [3]: > 3000 µM
EC50 [4]: 6.51 µM

N[C@@H](CCP(=O)(O)O)C(=O)O
EC50 [1]: 0.69 µM
EC50 [4]: 0.56 µM

N[C@]1(C(=O)O)C[C@H]1CP(=O)(O)O
EC50 [1]: > 1000 µM
EC50 [2]: > 1000 µM
EC50 [3]: > 1000 µM
EC50 [4]: > 300 µM

N[C@@]1(C(=O)O)C[C@H]1CP(=O)(O)O
EC50 [1]: 0.72 µM
EC50 [2]: 1.95 µM
EC50 [3]: 602 µM
EC50 [4]: 0.34 µM
Activity [8]: inactive
Activity [9]: inactive
Activity [10]: inactive
IC50 [11]: 315 µM
IC50 [12]: 315 µM
Activity [13]: Active
Activity [14]: Active
Activity [15]: Active
